Measurements from PMC4363178 (Biochemical and biophysical research communications, 2015).
Peptide text beside a SMILES is read from it.

Legend:
[1] = target: T1, PDZ1 of mouse ZO2 (M-ZO2PDZ1) (Mus musculus, UniProt Q9Z0U1); assay: NMR titration; format: binding; settings: for Decrease of chemical shift change of R87 relative to wild-type Cln1-C: same concentration of wild-type Cln1-C, stated jointly for the two mutants
T1 sequence (Q9Z0U1 1-102): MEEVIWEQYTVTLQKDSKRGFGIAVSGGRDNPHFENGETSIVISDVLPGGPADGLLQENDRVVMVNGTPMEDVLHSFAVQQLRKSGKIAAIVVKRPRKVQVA
Method in brief: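 His-tag-cleaved mouse ZO2 PDZ1 from E. coli BL21(DE3), 15N-labelled in M9 medium, at 0.1 mM in pH 5.2 buffer (50mM phosphate, 50mM NaCl, 0.2mM EDTA). Unmodified peptides (>95% pure; 50 mM stock) were added stepwise up to 12:1 peptide:protein, with ≤10% total dilution. A 1H-15N HSQC was recorded at each point at 600 MHz and 298K. Composite shift = {[δHN]^2 + [0.17 δN]^2}^1/2.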

[2] = target: PDZ1 domain of mouse ZO2 (M-ZO2PDZ1) (mouse) (UniProt Q9Z0U1); assay: NMR titration
PDZ1 domain of mouse ZO2 (M-ZO2PDZ1) (mouse), sequence (Q9Z0U1 1-104): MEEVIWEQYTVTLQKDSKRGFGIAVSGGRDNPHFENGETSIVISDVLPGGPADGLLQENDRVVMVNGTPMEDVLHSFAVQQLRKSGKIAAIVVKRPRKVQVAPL

## C[C@H](NC(=O)[C@H](Cc1ccc(O)cc1)NC(=O)[C@H](CC(=O)O)NC(=O)[C@H](CCCCN)NC(=O)CNC(=O)[C@H](CO)NC(=O)[C@H](CO)NC(=O)[C@@H]1CCCN1)C(=O)O [Cln1-C-YA] (H-PSSGKDYA-OH)
[1]
  Kd: 500 ± 250 µM

## CC[C@H](C)[C@H](N)C(=O)N[C@@H](CC(C)C)C(=O)N[C@@H](CCCNC(=N)N)C(=O)N[C@@H](CCCCN)C(=O)N[C@@H](CCCNC(=N)N)C(=O)N[C@@H](CCC(=O)O)C(=O)N[C@@H](Cc1ccc(O)cc1)C(=O)N[C@H](C(=O)O)C(C)C [PMP22-YV] (H-ILRKREYV-OH)
[1]
  Kd: 150 ± 50 µM

## PSSGKDAA [Cln1-C-AA]
[1]
  Decrease of chemical shift change of R87 relative to wild-type Cln1-C: 22 fold

## PSSGKDVY [Cln1-C-VY]
[1]
  Decrease of chemical shift change of R87 relative to wild-type Cln1-C: 22 fold

## mutant PMP22 C-terminal peptide PMP22-M1 (ILRKREYV)
[2]
  Kd: 150 µM
